# Most compounds without a hit are left out; they make up all but 2.3% or so of the library.
# TRPC4 PAM – allosterically enhances the mouse TRPC4 cation channel; Q9QUQ5; HEK293 TRPC4beta/mu-opioid, DAMGO EC20, Fluo-4 Ca2+ flux; hits give high values; B-score at 10 µM; actives 0.42% (n = 310,000); AID 2227;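 active means B-score of calcium response area above 5 SD of library B-scores, with initial fluorescence ratio within 5 SD of library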;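 further: B-score of integrated fluorescence ratio over time as area under calcium response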
# Target sequence (Q9QUQ5 whole entry, looked up): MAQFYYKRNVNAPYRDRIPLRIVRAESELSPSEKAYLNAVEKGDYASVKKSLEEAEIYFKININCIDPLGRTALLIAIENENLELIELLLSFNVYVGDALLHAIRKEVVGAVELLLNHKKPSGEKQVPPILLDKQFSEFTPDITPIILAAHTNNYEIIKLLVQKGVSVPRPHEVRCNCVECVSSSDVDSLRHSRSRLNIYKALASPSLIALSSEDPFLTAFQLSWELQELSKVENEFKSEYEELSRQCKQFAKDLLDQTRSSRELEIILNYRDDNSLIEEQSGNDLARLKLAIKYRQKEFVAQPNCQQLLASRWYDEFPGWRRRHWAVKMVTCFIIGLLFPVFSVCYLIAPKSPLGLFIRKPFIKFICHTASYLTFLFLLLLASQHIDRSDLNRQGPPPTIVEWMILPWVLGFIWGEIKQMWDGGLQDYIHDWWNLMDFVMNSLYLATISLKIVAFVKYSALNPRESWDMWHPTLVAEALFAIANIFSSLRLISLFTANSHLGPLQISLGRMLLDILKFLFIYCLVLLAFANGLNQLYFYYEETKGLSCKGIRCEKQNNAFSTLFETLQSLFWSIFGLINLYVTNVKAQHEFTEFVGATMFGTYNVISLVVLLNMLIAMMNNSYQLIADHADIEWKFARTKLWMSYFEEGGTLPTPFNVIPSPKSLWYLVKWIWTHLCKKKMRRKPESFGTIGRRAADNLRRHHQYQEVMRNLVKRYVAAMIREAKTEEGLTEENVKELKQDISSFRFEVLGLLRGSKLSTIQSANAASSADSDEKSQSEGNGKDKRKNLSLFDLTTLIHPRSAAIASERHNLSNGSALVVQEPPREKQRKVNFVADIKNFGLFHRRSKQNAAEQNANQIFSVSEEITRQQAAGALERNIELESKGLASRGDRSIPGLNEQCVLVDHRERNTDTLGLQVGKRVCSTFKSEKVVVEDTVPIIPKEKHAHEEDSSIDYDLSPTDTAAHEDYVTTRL
# TRPC4 agonist – TRPC4 (mouse) channel activation | Q9QUQ5 | HEK293 TRPC4beta/mu-opioid, Fluo4 calcium fluorescence; hits give high values | B-score at 10 µM | actives 0.49% (n = 310,000);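 active means B-score above 5 SD of library B-scores, and initial fluorescence ratio not above library mean plus 5 SD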;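 further: positive B-score marks a calcium rise read as TRPC4 activation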
#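 Assay system: HEK293 stable line with TRPC4beta plus mu-opioid receptor. Times: dye 45 min RT, read 110 s. Measured by: kinetic Fluo4 calcium fluorescence. Measure: B score of integrated ratio. Controls: assay buffer as low control, maximal DAMGO as high control.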
# TRPC6 inhibitor – mouse TRPC6 channel inhibition | Q61143 | HEK293-TRPC6, membrane potential dye, ACh-evoked depolarization; hits give low values | B-score at 10 µM | actives 1.1% (n = 310,000);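 active means B-score under library mean minus 3 SD, initial fluorescence not abnormally high, positive integrated signal ratio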;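 further: B-score derived from integrated fluorescence ratio over the kinetic read; more negative B-score means stronger inhibition of depolarization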
# TRPC4 block – inhibitors of mouse TRPC4 channel. HEK293 TRPC4beta/mu-opioid, DAMGO-evoked Fluo4 calcium flux; hits give low values. B-score at 10 µM. actives 0.39% (n = 300,000);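 active means B-score over 3 SD under the library average, no early fluorescence shift, positive overall ratio signal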
#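 Test system – stable TRPC4beta/mu-opioid receptor HEK293 cells · Probe or stimulus – DAMGO, a submaximal dose followed by a maximal one · Dosing – one concentration per compound · Signal – Fluo4 calcium fluorescence by kinetic imaging, 5 s 1 Hz baseline · Evaluation – per-well B score of integrated baseline-normalized Fluo4 ratio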
# TRPC6 activator – activates the mouse TRPC6 cation channel; B-score at 10 µM; AID 2550; actives 0.13% (n = 310,000); HEK293-TRPC6 membrane potential dye fluorescence; hits give high values; Q61143;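 active means B-score of the integrated fluorescence ratio above library mean plus 3 SD, and starting fluorescence ratio within library mean plus 5 SD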;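 further: higher score means more depolarization so channel activation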
# TRPC4 spec 2 – mouse TRPC4 off-target activity of TRPC6 inhibitors, second screen; shares compounds with TRPC6 inhibitor; HEK293 TRPC4/MOR, membrane potential dye fluorescence; channel activated by saturating DAMGO dose; inhibition, % at 10 µM; actives 42% (n = 920); AID 2776;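 active means compounds whose fluorescence signal differed from control wells by over 3 SD, either direction, in both duplicate plates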
# TRPC4 spec – mouse TRPC4 off-target activity of TRPC6 inhibitors | actives 61% (n = 920) | HEK293 TRPC4/mu-opioid, membrane potential fluorescence | shares compounds with TRPC6 inhibitor | activity change, negative = inhibition, % at 10 µM;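 active means rise or fall in signal beyond 3 SD of buffer-only wells in both replicate plates, either sign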;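 further: integrated kinetic ratio of fluorescence range over baseline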
# HEK293 MPD ctr 2-1 – parental HEK293 nonspecific activity of TRPC6 inhibitors, second screen. parental HEK293 membrane potential dye fluorescence; maximal acetylcholine challenge after compound addition. signal change vs control, % at 10 µM. AID 2779. shares compounds with TRPC6 inhibitor. actives 31% (n = 920);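 active means membrane potential signal moving either way by over 3 SD of the maximum-effect control, in both duplicate plates, meaning non-specific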
# HEK293 MPD ctr-1 – counter-screen for TRPC6 inhibitors: effect in parental HEK293 cells. actives 60% (n = 920). shares compounds with TRPC6 inhibitor. membrane potential signal change, % at 10 µM. parental HEK293 membrane potential dye fluorescence;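 active means membrane potential signal shifting up or down by more than 3 SD of buffer-only wells, on both duplicate plates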
# HEK293 MPD ctr-2 – parental HEK293 nonspecific activity of TRPC6 modulators; shares compounds with TRPC6 inhibitor; membrane potential dye fluorescence; membrane potential signal change, % at 10 µM; actives 51% (n = 2,400); AID 488924;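 active means membrane potential signal moves up or down beyond 5 SD from buffer-only wells, on both duplicate plates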
# HEK293 MPD ctr 2-2 – second check of TRPC6 modulator effects in parental HEK293 cells | inhibition, % at 10 µM | membrane potential dye fluorescence; after compound, maximal acetylcholine stimulation | shares compounds with TRPC6 inhibitor | actives 14% (n = 2,400) | AID 488926;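 active means membrane potential signal drops by more than 5 SD from the mean control signal, in both duplicate plates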;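 further: plate controls were acetylcholine ECmax control wells for no effect and buffer only wells for full effect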
# TRPC4 ctr mod – selectivity of TRPC6 modulators against mouse TRPC4; percent change from control (negative = decrease, positive = increase), % at 10 µM; shares compounds with TRPC6 inhibitor; actives 69% (n = 2,400); HEK293 TRPC4/mu-opioid, membrane potential fluorescence;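 active means membrane potential signal moved up or down beyond 5 SD of buffer control wells, in both duplicate plates, actives on both sides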;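 further: plate controls were assay buffer wells for no effect and DAMGO maximal-effect wells for full effect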
# TRPC4 ctr inh 2 – second check of whether TRPC6 modulators also affect mouse TRPC4 | shares compounds with TRPC6 inhibitor | HEK293 TRPC4/mu-opioid, membrane potential dye fluorescence; stimulated with maximal-effect DAMGO | inhibition, % at 10 µM | actives 55% (n = 2,400) | AID 488928;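 active means drop in membrane potential signal beyond 5 SD of the control wells in both duplicate plates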;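 further: TRPC4 counter screen for TRPC6 hits run under conditions tuned for TRPC6 not TRPC4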
# TRPC6 block conf – mouse TRPC6 inhibitor confirmation | HEK293-TRPC6, membrane potential dye, ACh-evoked depolarization | inhibition, % at 10 µM | actives 43% (n = 3,300) | shares compounds with TRPC6 inhibitor;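 active means fluorescence ratio falls more than 5 SD below the full-stimulation control mean, in both duplicate runs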;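 further: integrated fluorescence ratio of peak minus minimum over baseline after agonist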
# TRPC6 act confirm – mouse TRPC6 activator confirmation | AID 488961 | actives 11% (n = 2,800) | shares compounds with TRPC6 inhibitor | HEK293-TRPC6 membrane potential dye fluorescence, FDSS | activation, % at 10 µM;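 active means ratio signal rise beyond 5 SD above unstimulated control wells' mean, seen in both duplicate runs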;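 further: plate controls were buffer EC0 wells for no effect and acetylcholine ECmax response for full effect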
# Active calls of the source: *; i = inactive; x = no result given.
SMILES,TRPC4 PAM,TRPC4 agonist,TRPC6 inhibitor,TRPC4 block,TRPC6 activator,HEK293 MPD ctr-2,HEK293 MPD ctr 2-2,TRPC4 ctr mod,TRPC4 ctr inh 2,TRPC6 block conf,TRPC6 act confirm,others
COc1cc(/C=C2\C(C)=C(C#N)c3nc(N)c(C#N)c(C)c32)ccc1OCC(=O)O,i,i,i,i,i,x,x,x,x,x,x,
CN1CCN(S(=O)(=O)c2ccc(-c3ccc(Cl)cc3)cc2)CC1,i,i,i,i,i,x,x,x,x,x,x,
CCN(CC)CCOC(=O)C1(C2CCCCC2)CCCCC1,i,i,-6.15*,i,i,182.5%*,77.0%*,40.5%*,i,76.5%*,x,
CC(C)Sc1nc2c(c(=O)[nH]c(=O)n2C)n1CC(O)COc1ccccc1 (stereo not given),i,i,-5.79*,i,i,i,i,10.5%*,i,66.0%*,i,
O=C(CN(Cc1ccccc1Cl)C(=O)CNS(=O)(=O)c1ccc(F)cc1)NCC1CCCO1 (stereo not given),i,i,i,i,i,x,x,x,x,x,x,
CCc1ccc(NC(=O)C2CCCN(S(=O)(=O)c3cnc[nH]3)C2)cc1 (stereo not given),i,i,-6.14*,i,i,i,i,i,i,i,i,
Cc1[nH]nc(Nc2ccc(C(C)C)cc2)c1[N+](=O)[O-],i,i,i,i,i,x,x,x,x,x,x,
CSc1ccc(NC(=O)Nc2ccc(C(=O)NCC(=O)O)cc2)cc1,i,i,i,i,i,x,x,x,x,x,x,
Cc1nnsc1C(=O)N/N=C/c1ccc2ccccc2c1O,i,i,-7.62*,i,i,x,x,x,x,i,x,TRPC4 spec 2=i;TRPC4 spec=27.0%*;HEK293 MPD ctr 2-1=-47.0%*;HEK293 MPD ctr-1=19.0%*
Cc1nc2c(C)cccc2c2c1COC2,i,i,-9.08*,i,i,x,x,x,x,61.0%*,i,TRPC4 spec 2=i;TRPC4 spec=-30.4%*;HEK293 MPD ctr 2-1=35.5%*;HEK293 MPD ctr-1=-433.5%*
Cc1cccc2sc(N(CCCN(C)C)C(=O)c3ccc(Cl)s3)nc12,i,i,-6.61*,i,i,x,x,x,x,67.3%*,i,TRPC4 spec 2=42.5%*;TRPC4 spec=-14.3%*;HEK293 MPD ctr 2-1=i;HEK293 MPD ctr-1=i
CS(=O)(=O)N(CC(=O)N1CCN(c2ccccc2)CC1)Cc1ccc(Cl)cc1,i,i,-5.63*,i,i,i,i,13.0%*,i,i,i,
COc1ccc(NC(=O)C2CCCN(S(=O)(=O)c3ccc4c(c3)CC(C)N4C(C)=O)C2)cc1 (stereo not given),i,i,i,i,i,x,x,x,x,x,x,
Cc1ccc(C(=O)NNC(=O)c2ccco2)cc1,i,i,i,i,i,x,x,x,x,x,x,
CCN(CC)c1ccc(C=C2C(=O)OC(C)(C(C)(C)C)OC2=O)cc1 (stereo not given),i,i,i,i,46.3*,i,i,102.5%*,i,i,i,

# High-throughput results as filed in PubChem BioAssay.
